Experimental data taken from ChEMBL document CHEMBL1126929, “Syntheses of 2,5- and 2,6-difluoronorepinephrine, 2,5-difluoroepinephrine, and 2,6-difluorophenylephrine: effect of disubstitution with fluorine on adrenergic activity” (J Med Chem, 1993).

Tests used:
Cavia porcellus = organism: Cavia porcellus; experiment: Effective concentration for stimulation of [3H]phosphoinositide formation in guinea pig synaptoneurosomes expressing alpha-1 receptor; assay type: functional
Procedure, shortened: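 α1 agonism was read as stimulation of [³H]phosphoinositol formation in guinea pig synaptoneurosomes. EC50 is given as a mean. Efficacy is expressed relative to the parent amine set at 100.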

[1] = molecular target: T1, Adrenergic receptor alpha-2 (Rattus norvegicus, UniProt P22086+P19328+P22909); experiment: Displacement of [3H]clonidine from adrenergic alpha 2 receptor of rat cerebral cortical membranes; assay type: cell membranes, Membrane
T1 sequence (P22086 whole entry): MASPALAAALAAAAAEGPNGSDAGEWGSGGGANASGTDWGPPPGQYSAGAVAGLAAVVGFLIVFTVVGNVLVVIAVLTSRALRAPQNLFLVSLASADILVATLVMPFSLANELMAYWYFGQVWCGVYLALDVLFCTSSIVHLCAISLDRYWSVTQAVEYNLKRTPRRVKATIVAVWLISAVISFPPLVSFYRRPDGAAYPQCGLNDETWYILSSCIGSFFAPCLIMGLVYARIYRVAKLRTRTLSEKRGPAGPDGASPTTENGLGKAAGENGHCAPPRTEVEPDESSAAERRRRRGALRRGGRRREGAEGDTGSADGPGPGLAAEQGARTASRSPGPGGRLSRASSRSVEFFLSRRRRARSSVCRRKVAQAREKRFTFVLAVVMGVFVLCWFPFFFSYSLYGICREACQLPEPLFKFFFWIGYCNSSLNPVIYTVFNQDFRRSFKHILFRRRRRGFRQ
T1 sequence (P19328 whole entry): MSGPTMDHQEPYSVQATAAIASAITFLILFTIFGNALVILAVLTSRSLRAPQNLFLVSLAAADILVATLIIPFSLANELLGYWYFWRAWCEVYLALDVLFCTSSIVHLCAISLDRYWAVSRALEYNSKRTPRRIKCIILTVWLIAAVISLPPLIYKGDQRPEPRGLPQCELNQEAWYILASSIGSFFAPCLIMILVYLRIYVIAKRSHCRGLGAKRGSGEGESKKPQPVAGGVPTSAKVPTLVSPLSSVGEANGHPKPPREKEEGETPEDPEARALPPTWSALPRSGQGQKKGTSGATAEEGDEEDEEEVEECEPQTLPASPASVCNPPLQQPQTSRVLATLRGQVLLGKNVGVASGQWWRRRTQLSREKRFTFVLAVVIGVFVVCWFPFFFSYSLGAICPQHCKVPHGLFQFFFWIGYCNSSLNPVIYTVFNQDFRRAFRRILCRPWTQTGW
T1 sequence (P22909 whole entry): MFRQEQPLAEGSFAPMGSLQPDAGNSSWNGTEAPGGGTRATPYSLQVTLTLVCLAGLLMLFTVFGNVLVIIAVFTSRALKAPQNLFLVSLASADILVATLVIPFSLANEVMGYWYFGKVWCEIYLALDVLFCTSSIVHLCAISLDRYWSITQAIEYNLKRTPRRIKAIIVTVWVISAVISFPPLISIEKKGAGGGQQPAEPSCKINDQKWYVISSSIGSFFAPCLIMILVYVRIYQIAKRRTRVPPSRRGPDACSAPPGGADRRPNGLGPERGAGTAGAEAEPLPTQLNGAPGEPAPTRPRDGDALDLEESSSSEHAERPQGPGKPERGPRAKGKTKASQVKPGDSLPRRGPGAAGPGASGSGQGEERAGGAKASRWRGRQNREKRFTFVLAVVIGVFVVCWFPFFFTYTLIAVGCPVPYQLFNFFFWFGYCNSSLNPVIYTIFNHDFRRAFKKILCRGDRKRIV

[2] = molecular target: T2, Adrenergic receptor alpha-1 (Rattus norvegicus, UniProt P15823+P23944+P43140); experiment: Displacement of [3H]WB-4101 from adrenergic alpha 1 receptor of rat cerebral cortical membranes; assay type: cell membranes, Membrane
T2 sequence (P15823 whole entry): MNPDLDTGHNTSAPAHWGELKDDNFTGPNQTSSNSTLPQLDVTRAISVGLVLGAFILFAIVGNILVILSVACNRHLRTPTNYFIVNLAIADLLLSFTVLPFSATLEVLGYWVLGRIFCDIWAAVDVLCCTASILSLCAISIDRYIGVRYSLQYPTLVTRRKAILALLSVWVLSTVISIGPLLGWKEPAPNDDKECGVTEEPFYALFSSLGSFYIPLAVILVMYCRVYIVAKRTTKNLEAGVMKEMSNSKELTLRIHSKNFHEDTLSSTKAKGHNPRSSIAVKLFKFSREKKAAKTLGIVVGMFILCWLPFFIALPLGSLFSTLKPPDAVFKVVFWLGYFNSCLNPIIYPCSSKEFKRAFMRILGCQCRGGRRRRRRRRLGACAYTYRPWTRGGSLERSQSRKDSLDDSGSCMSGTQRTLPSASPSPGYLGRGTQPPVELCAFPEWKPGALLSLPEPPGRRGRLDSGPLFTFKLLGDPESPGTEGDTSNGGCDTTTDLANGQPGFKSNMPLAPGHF
T2 sequence (P23944 whole entry): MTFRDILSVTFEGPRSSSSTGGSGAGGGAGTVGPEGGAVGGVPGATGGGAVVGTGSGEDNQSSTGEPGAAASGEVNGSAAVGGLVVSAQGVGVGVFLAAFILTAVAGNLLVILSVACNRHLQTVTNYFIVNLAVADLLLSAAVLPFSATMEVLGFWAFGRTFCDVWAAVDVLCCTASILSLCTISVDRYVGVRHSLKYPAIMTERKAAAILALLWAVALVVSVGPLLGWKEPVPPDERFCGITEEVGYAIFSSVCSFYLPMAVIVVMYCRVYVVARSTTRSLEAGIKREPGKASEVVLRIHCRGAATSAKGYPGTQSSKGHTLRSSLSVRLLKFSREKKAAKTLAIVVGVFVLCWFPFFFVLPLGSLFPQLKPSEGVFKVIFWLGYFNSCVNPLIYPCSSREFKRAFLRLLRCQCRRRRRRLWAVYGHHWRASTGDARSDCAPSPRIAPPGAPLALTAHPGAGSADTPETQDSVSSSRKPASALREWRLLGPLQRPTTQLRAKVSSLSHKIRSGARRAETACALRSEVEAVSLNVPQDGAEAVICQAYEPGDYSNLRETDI
T2 sequence (P43140 whole entry): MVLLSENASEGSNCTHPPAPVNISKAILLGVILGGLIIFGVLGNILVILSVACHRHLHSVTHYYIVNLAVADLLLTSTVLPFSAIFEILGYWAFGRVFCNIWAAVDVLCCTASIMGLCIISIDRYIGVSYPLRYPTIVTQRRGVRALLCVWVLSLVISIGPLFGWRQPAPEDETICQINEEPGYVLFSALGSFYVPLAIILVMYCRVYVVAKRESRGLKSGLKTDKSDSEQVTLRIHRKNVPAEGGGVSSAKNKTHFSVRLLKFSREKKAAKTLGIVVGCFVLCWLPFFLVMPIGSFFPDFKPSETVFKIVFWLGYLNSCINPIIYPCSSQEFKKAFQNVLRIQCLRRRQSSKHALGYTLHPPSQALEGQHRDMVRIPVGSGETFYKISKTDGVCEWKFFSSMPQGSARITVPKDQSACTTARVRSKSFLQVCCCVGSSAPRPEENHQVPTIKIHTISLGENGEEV

[3] = molecular target: Beta-1 adrenergic receptor (Rattus norvegicus, UniProt P18090); experiment: Displacement of [3H]dihydroalprenolol from adrenergic beta 1 receptor of rat cerebral cortical membranes; assay type: cell membranes, Membrane
Adrenergic receptor beta = Adrenergic receptor beta (Rattus norvegicus, UniProt P18090+P10608+P26255); experiment: Stimulation of cyclic AMP accumulation in C6 glioma cells expressing adrenergic beta receptor; assay type: functional, cell-based
Procedure, shortened: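 β agonism was read as stimulation of cyclic AMP accumulation in rat C6 glioma cells. EC50 is given as a mean. Efficacy is expressed relative to the parent amine set at 100.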

[4] = molecular target: Beta-2 adrenergic receptor (Rattus norvegicus, UniProt P10608); experiment: Binding affinity against adrenergic beta 2 receptor versus 1 nM [3H]dihydroalprenolol in rat […] cerebellar membranes; assay type: cell membranes, Cerebellum, Membrane
Chain of Beta-2 adrenergic receptor (P10608 whole entry): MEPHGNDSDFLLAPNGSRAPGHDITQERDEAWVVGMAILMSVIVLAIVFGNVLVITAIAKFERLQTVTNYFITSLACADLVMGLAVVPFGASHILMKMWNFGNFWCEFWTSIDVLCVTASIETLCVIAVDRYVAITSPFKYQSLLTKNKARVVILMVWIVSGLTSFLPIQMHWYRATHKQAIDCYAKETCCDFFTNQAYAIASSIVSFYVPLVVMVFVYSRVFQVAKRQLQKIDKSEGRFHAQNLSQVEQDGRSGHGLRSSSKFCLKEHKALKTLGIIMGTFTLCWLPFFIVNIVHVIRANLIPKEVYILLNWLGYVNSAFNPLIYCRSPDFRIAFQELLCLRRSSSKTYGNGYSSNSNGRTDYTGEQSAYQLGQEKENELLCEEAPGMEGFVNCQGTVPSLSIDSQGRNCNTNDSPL

Chain of Beta-1 adrenergic receptor (P18090 whole entry): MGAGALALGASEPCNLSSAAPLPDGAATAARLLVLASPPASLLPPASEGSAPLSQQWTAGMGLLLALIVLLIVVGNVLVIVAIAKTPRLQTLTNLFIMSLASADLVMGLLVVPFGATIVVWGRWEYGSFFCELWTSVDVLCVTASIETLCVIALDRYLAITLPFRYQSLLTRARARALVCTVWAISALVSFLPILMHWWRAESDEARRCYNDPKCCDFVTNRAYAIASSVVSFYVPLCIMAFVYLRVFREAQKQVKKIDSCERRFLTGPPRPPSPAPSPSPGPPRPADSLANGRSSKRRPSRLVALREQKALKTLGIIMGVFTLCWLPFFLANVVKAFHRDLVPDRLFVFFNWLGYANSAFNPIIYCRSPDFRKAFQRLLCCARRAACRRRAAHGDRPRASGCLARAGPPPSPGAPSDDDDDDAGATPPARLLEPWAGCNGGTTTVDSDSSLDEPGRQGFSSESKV

`CNC[C@H](O)c1cccc(O)c1` [PHENYLEPHRINE] showed an EC50 (Cavia porcellus) of 6 µM.
Molecule `CNCC(O)c1cccc(O)c1F` (stereo not given) has a Ki [1] of 1.2 µM, an EC50 (Cavia porcellus) of 80 µM and a Ki [2] of 17 µM. For the same molecule, the Ki [3] was 4 µM.
With `CNCC(O)c1ccc(F)c(O)c1` (stereo not given) the EC50 (Cavia porcellus) was 16 µM.
`NCC(O)c1cc(F)c(O)c(O)c1F` (stereo not given) gave a Ki [1] of 3.5 µM, an EC50 (Cavia porcellus) of 83 µM and a Ki [2] of 24 µM. It also gave a Ki [3] of 5.6 µM.
With `CNCC(O)c1cc(O)ccc1F` (stereo not given) the Ki [1] was 0.23 µM, the EC50 (Cavia porcellus) was 8 µM and the Ki [2] was 2.1 µM. It also gave a Ki [3] of 180 µM.
With `CNCC(O)c1cc(O)c(O)cc1F` (stereo not given) the EC50 (Adrenergic receptor beta) was > 1.5 µM, the Ki [1] was 0.009 µM and the Ki [3] was 63 µM.
Molecule `CNCC(O)c1c(F)ccc(O)c1F` (stereo not given) has a Ki [1] of 0.94 µM, an EC50 (Cavia porcellus) of 4.3 µM and a Ki [2] of 17 µM. The Ki [3] was 81 µM.
In the case of `CNC[C@H](O)c1ccc(O)c(O)c1` [EPINEPHRINE], the Ki [3] is reported as 1.2 µM.
`CNCC(O)c1ccc(O)c(O)c1F` (stereo not given) gave a Ki [1] of 0.066 µM.
For `NCC(O)c1cc(O)c(O)c(F)c1` (stereo not given), the Ki [1] was 0.15 µM, the Ki [2] was 2.3 µM and the Ki [4] was 5.5 µM. It also gave a Ki [3] of 1.5 µM.
`NCC(O)c1ccc(O)c(O)c1F` (stereo not given) was tested, and the Ki [1] was 2.1 µM, the EC50 (Cavia porcellus) was > 180 µM and the Ki [2] was 23 µM.
For `NCC(O)c1c(F)cc(O)c(O)c1F` (stereo not given), the EC50 (Adrenergic receptor beta) was > 100 µM, the Ki [1] was 0.75 µM and the EC50 (Cavia porcellus) was > 100 µM. For the same molecule, the Ki [3] was > 50 µM.
Work on `CNCC(O)c1cc(F)c(O)c(O)c1F` (stereo not given) yielded a Ki [1] of 1.2 µM, an EC50 (Cavia porcellus) of 2.6 µM and a Ki [2] of 39 µM. For the same molecule, the Ki [4] was 0.71 µM and the Ki [3] was 2.3 µM.
With `NCC(O)c1cc(O)c(O)cc1F` (stereo not given) the EC50 (Cavia porcellus) was 4.2 µM.
